Results reported in ChEMBL document CHEMBL1130118, “A novel radioiodination reagent for protein radiopharmaceuticals with L-lysine as a plasma-stable metabolizable linkage to liberate m-iodohippuric acid after lysosomal proteolysis” (J Med Chem, 1997).

Experiments:
Assay type in all cases: ADME, organism-based
[1] = tested on: Mus musculus; experiment: The biodistribution time for compound radioactivity after concomitant administration of [131 I ]L-HML-NGA and compound in mice. It is expressed as percent injected dose per gram of blood tissue after 5 minutes; details: in vivo
Method in brief: (§1)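 Six-week-old male ddY mice received an intravenous injection of a 1:1 mix of the 131I- and 125I-labelled galactosyl-neoglycoalbumin conjugates, each diluted to 90 µg/mL protein in 0.1 M PBS pH 6.0, at 9 µg radioiodinated NGA per mouse. Groups of five were killed at 5, 15 and 30 min, 1 and 3 h. Organs were excised, weighed and well-counted, giving %ID/organ (blood %ID/g) as mean (SD).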

[2] = tested on: Mus musculus; experiment: The biodistribution time for compound radioactivity after concomitant administration of [131 I ]L-HML-NGA and compound in mice. It is expressed as percent injected dose per liver after 1 hour; details: in vivo; method in brief: as §1
[3] = tested on: Mus musculus; experiment: The biodistribution time for compound radioactivity after concomitant administration of [131 I ]L-HML-NGA and compound in mice. It is expressed as percent injected dose per gram of blood tissue after 1 hour; details: in vivo; method in brief: as §1
[4] = tested on: Mus musculus; experiment: The biodistribution time for compound radioactivity after concomitant administration of [131 I ]L-HML-NGA and compound in mice. It is expressed as percent injected dose per neck after 15 minutes; details: in vivo, 0.25 h; method in brief: as §1
[5] = tested on: Mus musculus; experiment: The biodistribution time for compound radioactivity after concomitant administration of [[131 I ]L-HML-NGA and compound in mice. It is expressed as percent injected dose per kidney after 5 minutes; details: in vivo; method in brief: as §1
[6] = organism: Homo sapiens; experiment: The percent protein-bound radioactivity in NGAfractions following incubation of radioiodinated compound in human serum after 3 hours
Method in brief: (§2)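 Conjugates were diluted to 0.5 mg/mL in 0.1 M PBS pH 6.0, and 20 µL was added to 230 µL of freshly prepared human serum. Samples were incubated at 37 °C and taken at 1, 3, 6 or 24 h. Protein-bound fraction (Rf 0) was separated from small metabolites (Rf 0.6-0.9) by paper chromatography in methanol-water 4:1. Protein-bound radioactivity was divided by the initial radiochemical purity. Values are mean (SD).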

[7] = tested on: Mus musculus; experiment: The biodistribution time for compound radioactivity after concomitant administration of [131 I ]L-HML-NGA and compound in mice. It is expressed as percent injected dose per intestine after 1 hour; details: in vivo; method in brief: as §1
[8] = tested on: Mus musculus; experiment: The biodistribution time for compound radioactivity after concomitant administration of [131 I ]L-HML-NGA and compound in mice. It is expressed as percent injected dose per gram of blood tissue after 15 minutes; details: in vivo, 0.25 h; method in brief: as §1
[9] = tested on: Mus musculus; experiment: The biodistribution time for compound radioactivity after concomitant administration of [131 I ]L-HML-NGA and compound in mice. It is expressed as percent injected dose per intestine after 5 minutes; details: in vivo; method in brief: as §1
[10] = tested on: Mus musculus; experiment: The biodistribution time for compound radioactivity after concomitant administration of [131 I ]L-HML-NGA and compound in mice. It is expressed as percent injected dose per intestine after 30 minutes; details: in vivo, 0.5 h; method in brief: as §1
[11] = tested on: Mus musculus; experiment: The biodistribution time for compound radioactivity after concomitant administration of [131 I ]L-HML-NGA and compound in mice. It is expressed as percent injected dose per stomach after 3 hours; details: in vivo; method in brief: as §1
[12] = Cumulative radioactivity exerted by compound in the urine at 24 hour postinjection of [131 I ]L-HML-NGA and compound; details: in vivo
Method in brief: (§3)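 Mice received one i.v. co-injection of the dual-isotope NGA mixture, 9 µg of each radioiodinated protein, and were housed in metabolic cages for 24 h. Cumulative urine and feces were collected and counted. Values are % injected dose, mean (SD) of five animals, with a Student's paired t-test between the two co-administered conjugates.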

[13] = tested on: Mus musculus; experiment: The biodistribution time for compound radioactivity after concomitant administration of [131 I ]L-HML-NGA and compound in mice. It is expressed as percent injected dose per stomach after 15 minutes; details: in vivo, 0.25 h; method in brief: as §1
[14] = tested on: Mus musculus; experiment: The biodistribution time for compound radioactivity after concomitant administration of [[131 I ]L-HML-NGA and compound in mice. It is expressed as percent injected dose per kidney after 1 hour; details: in vivo; method in brief: as §1
[15] = tested on: Mus musculus; experiment: The biodistribution time for compound radioactivity after concomitant administration of [131 I ]L-HML-NGA and compound in mice. It is expressed as percent injected dose per intestine after 15 minutes; details: in vivo, 0.25 h; method in brief: as §1
[16] = tested on: Mus musculus; experiment: The biodistribution time for compound radioactivity after concomitant administration of [131 I ]L-HML-NGA and [compound in mice. It is expressed as percent injected dose per stomach after 1 hour; details: in vivo; method in brief: as §1
[17] = tested on: Mus musculus; experiment: The biodistribution time for compound radioactivity after concomitant administration of [131 I ]L-HML-NGA and compound in mice. It is expressed as percent injected dose per liver after 15 minutes; details: in vivo, 0.25 h; method in brief: as §1
[18] = tested on: Mus musculus; experiment: The biodistribution time for compound radioactivity after concomitant administration of [131 I ]L-HML-NGA and compound in mice. It is expressed as percent injected dose per stomach after 5 minutes; details: in vivo; method in brief: as §1
[19] = tested on: Mus musculus; experiment: The biodistribution time for compound radioactivity after concomitant administration of [131 I ]L-HML-NGA and compound in mice. It is expressed as percent injected dose per stomach after 30 minutes; details: in vivo, 0.5 h; method in brief: as §1
[20] = tested on: Mus musculus; experiment: The biodistribution time for compound radioactivity after concomitant administration of [131 I ]L-HML-NGA and compound in mice. It is expressed as percent injected dose per neck after 5 minutes; details: in vivo; method in brief: as §1
[21] = tested on: Mus musculus; experiment: The biodistribution time for compound radioactivity after concomitant administration of [[131 I ]L-HML-NGA and compound in mice. It is expressed as percent injected dose per kidney after 3 hours; details: in vivo; method in brief: as §1
[22] = organism: Homo sapiens; experiment: The percent protein-bound radioactivity in NGAfractions following incubation of radioiodinated compound in human serum after 1 hour; method in brief: as §2
[23] = tested on: Mus musculus; experiment: The biodistribution time for compound radioactivity after concomitant administration of [131 I ]L-HML-NGA and compound in mice. It is expressed as percent injected dose per gram of blood tissue after 3 hours; details: in vivo; method in brief: as §1
[24] = Cumulative radioactivity exerted by compound in the feces at 24 hour postinjection of [131 I ]L-HML-NGA and compound.; details: in vivo; method in brief: as §3
[25] = tested on: Mus musculus; experiment: The biodistribution time for compound radioactivity after concomitant administration of [131 I ]L-HML-NGA and compound in mice. It is expressed as percent injected dose per intestine after 3 hours; details: in vivo; method in brief: as §1
[26] = tested on: Mus musculus; experiment: The biodistribution time for compound radioactivity after concomitant administration of [131 I ]L-HML-NGA and compound in mice. It is expressed as percent injected dose per gram of blood tissue after 30 minutes; details: in vivo, 0.5 h; method in brief: as §1
[27] = tested on: Mus musculus; experiment: The biodistribution time for compound radioactivity after concomitant administration of [131 I ]L-HML-NGA and compound in mice. It is expressed as percent injected dose per liver after 5 minutes; details: in vivo; method in brief: as §1
[28] = tested on: Mus musculus; experiment: The biodistribution time for compound radioactivity after concomitant administration of [131 I ]L-HML-NGA and compound in mice. It is expressed as percent injected dose per liver after 3 hours; details: in vivo; method in brief: as §1
[29] = tested on: Mus musculus; experiment: The biodistribution time for compound radioactivity after concomitant administration of [[131 I ]L-HML-NGA and compound in mice. It is expressed as percent injected dose per kidney after 30 minutes; details: in vivo, 0.5 h; method in brief: as §1
[30] = tested on: Mus musculus; experiment: The biodistribution time for compound radioactivity after concomitant administration of [131 I ]L-HML-NGA and compound in mice. It is expressed as percent injected dose per neck after 30 minutes; details: in vivo, 0.5 h; method in brief: as §1
[31] = tested on: Mus musculus; experiment: The biodistribution time for compound radioactivity after concomitant administration of [131 I ]L-HML-NGA and compound in mice. It is expressed as percent injected dose per liver after 30 minutes; details: in vivo, 0.5 h; method in brief: as §1
[32] = tested on: Mus musculus; experiment: The biodistribution time for compound radioactivity after concomitant administration of [[131 I ]L-HML-NGA and compound in mice. It is expressed as percent injected dose per kidney after 15 minutes; details: in vivo, 0.25 h; method in brief: as §1
[33] = organism: Homo sapiens; experiment: The percent protein-bound radioactivity in NGAfractions following incubation of radioiodinated compound in human serum after 6 hours; details: in vitro; method in brief: as §2
[34] = tested on: Mus musculus; experiment: The biodistribution time for compound radioactivity after concomitant administration of [131 I ]L-HML-NGA and compound in mice. It is expressed as percent injected dose per neck. Values are mean(SD) of five animals for each experiment after 3 hours; details: in vivo; method in brief: as §1
[35] = organism: Homo sapiens; experiment: The percent protein-bound radioactivity in NGAfractions following incubation of radioiodinated compound in human serum after 24 hours; method in brief: as §2
[36] = tested on: Mus musculus; experiment: The biodistribution time for compound radioactivity after concomitant administration of [131 I ]L-HML-NGA and compound in mice. It is expressed as percent injected dose per neck after 1 hour; details: in vivo; method in brief: as §1
[37] = tested on: Mus musculus; experiment: The biodistribution time for compound radioactivity after concomitant administration of [131 I ]L-HML-NGA and compound in mice. It is expressed as percent injected dose per neck after 3 hours; details: in vivo; method in brief: as §1

SMILES	Radioactivity [1] [%]	Radioactivity [2] [%]	Radioactivity [3] [%]	Radioactivity [4] [%]	Radioactivity [5] [%]	Radioactivity [7] [%]	Radioactivity [8] [%]	Radioactivity [9] [%]	Radioactivity [10] [%]	Radioactivity [11] [%]	Radioactivity [12] [%]	Radioactivity [13] [%]	Radioactivity [14] [%]	Radioactivity [15] [%]	Radioactivity [16] [%]	Radioactivity [17] [%]	Radioactivity [18] [%]	Radioactivity [19] [%]	Radioactivity [20] [%]	Radioactivity [21] [%]	other results
N=C(CCCSC1CC(=O)N(CCCC[C@H](NC(=O)CNC(=O)c2cccc([125I])c2)C(=O)O)C1=O)NC(=O)[C@@H](N)CCCCN (some centres undefined)	1.17	5.92	0.73	0.25	0.33	5.17	2.76	0.43	4.79	0.35	78.26	0.5	1.04	2.26	0.42	55.86	0.24	0.36	0.11	0.22	Radioactivity [6]: 99.4%; Radioactivity [22]: 99.88%; Radioactivity [23]: 0.41%; Radioactivity [24]: 4.03%; Radioactivity [25]: 4.96%; Radioactivity [26]: 1.7%; Radioactivity [27]: 93.67%; Radioactivity [28]: 3%; Radioactivity [29]: 4.64%; Radioactivity [30]: 0.19%; Radioactivity [31]: 18.1%; Radioactivity [32]: 4.38%; Radioactivity [33]: 99.5%; Radioactivity [34]: 0.03%; Radioactivity [35]: 97.85%; Radioactivity [36]: 0.07%
N[C@@H](CS)C(=O)SC1CC(=O)N(CCCCCNC(=O)CNC(=O)c2cccc([125I])c2)C1=O (some centres undefined)	0.76	10.12	0.32	0.06	0.8	55.62	0.68	0.71	33.84	1.48	25.5	0.46	0.77	7.17	0.61	77.12	0.24	0.54	0.06	0.38	Radioactivity [37]: 0.04%; Radioactivity [6]: 99.12%; Radioactivity [22]: 100.07%; Radioactivity [23]: 0.23%; Radioactivity [24]: 58.83%; Radioactivity [25]: 59.36%; Radioactivity [26]: 0.64%; Radioactivity [27]: 93.75%; Radioactivity [28]: 5.72%; Radioactivity [29]: 1.72%; Radioactivity [30]: 0.07%; Radioactivity [31]: 34.19%; Radioactivity [32]: 1.62%; Radioactivity [33]: 98.56%; Radioactivity [35]: 97.26%; Radioactivity [36]: 0.04%
N[C@@H](CS)C(=O)SC1CC(=O)N(CCCC[C@@H](NC(=O)CNC(=O)c2cccc([125I])c2)C(=O)O)C1=O (some centres undefined)	1.15	12.6	0.54	0.2	1.26	34.28	1.78	1.14	21.6	1.09	39.1	0.65	0.72	5.11	1.4	66.9	0.24	2	0.15	0.34	Radioactivity [37]: 0.04%; Radioactivity [23]: 0.34%; Radioactivity [24]: 40.97%; Radioactivity [25]: 40.82%; Radioactivity [26]: 1.11%; Radioactivity [27]: 93.14%; Radioactivity [28]: 3.62%; Radioactivity [29]: 1.73%; Radioactivity [30]: 0.18%; Radioactivity [31]: 27.49%; Radioactivity [32]: 2.97%; Radioactivity [36]: 0.11%
